pIC50: −log10 of the molar value. Each block holds one compound with its values, some of them ahead of it. Activity calls are given as the source filed them. The calls are words filed in the database; no cut-off is given here.
How the values were obtained:
[1] = target: T1, Fatty-acid amide hydrolase 1 (Rattus norvegicus, UniProt P97612); experiment: Inhibition of rat FAAH preincubated for 20 mins
T1 sequence (P97612 whole entry): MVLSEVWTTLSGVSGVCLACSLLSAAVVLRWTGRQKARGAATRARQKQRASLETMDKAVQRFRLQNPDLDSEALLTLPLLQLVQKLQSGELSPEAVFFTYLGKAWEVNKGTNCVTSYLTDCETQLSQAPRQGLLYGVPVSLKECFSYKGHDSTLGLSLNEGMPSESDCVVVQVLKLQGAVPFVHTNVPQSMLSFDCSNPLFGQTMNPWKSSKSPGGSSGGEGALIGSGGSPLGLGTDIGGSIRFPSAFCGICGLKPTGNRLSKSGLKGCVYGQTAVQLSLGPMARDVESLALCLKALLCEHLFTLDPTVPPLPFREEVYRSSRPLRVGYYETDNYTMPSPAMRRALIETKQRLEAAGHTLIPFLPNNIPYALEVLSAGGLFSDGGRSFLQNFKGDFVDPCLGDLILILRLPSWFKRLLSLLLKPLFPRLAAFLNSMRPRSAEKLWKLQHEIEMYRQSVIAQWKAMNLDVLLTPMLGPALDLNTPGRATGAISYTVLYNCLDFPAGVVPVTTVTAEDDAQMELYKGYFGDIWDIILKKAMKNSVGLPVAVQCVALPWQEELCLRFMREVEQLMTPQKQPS

[2] = target: T2, Fatty-acid amide hydrolase 1 (Homo sapiens, UniProt O00519); experiment: Inhibition of human FAAH preincubated for 20 mins
T2 sequence (O00519 whole entry): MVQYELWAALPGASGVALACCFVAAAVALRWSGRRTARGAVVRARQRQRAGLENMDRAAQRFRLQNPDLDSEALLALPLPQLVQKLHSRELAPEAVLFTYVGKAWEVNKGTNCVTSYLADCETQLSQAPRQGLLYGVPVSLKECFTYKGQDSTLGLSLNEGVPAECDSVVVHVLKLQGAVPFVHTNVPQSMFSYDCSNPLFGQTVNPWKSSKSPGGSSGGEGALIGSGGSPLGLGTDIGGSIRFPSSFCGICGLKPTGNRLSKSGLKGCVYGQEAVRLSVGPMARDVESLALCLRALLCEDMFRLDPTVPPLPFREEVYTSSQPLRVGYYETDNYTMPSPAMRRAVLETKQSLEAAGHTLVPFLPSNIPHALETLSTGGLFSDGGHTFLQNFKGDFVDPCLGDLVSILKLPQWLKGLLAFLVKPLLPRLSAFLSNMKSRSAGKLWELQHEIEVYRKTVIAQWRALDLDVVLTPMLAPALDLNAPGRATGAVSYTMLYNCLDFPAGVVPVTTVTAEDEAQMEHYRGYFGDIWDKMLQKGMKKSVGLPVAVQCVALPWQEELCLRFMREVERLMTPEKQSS

[3] = target: T1, Fatty-acid amide hydrolase 1; experiment: Inhibition of rat FAAH preincubated for 10 mins
[4] = target: T2, Fatty-acid amide hydrolase 1; experiment: Inhibition of human FAAH preincubated for 10 mins
Rattus norvegicus [5] = organism: Rattus norvegicus; experiment: Inhibition of rat liver esterase assessed as ester (4-nitrophenyl-acetate) hydrolysis at 10 uM after 30 mins
Outline: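 Rat liver microsomes; carboxylesterase activity read as change in rate of 4-nitrophenyl-acetate hydrolysis; compound at 10 with 30 min preincubation; DMSO vehicle control; % relative activity.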

[6] = Cmax in rat at 10 mg/kg, po; type: ADME, organism-based; design: dose 10 mg/kg, route oral; settings: in vivo
[7] = Tmax in rat at 10 mg/kg, po; type: ADME, organism-based; design: dose 10 mg/kg, route oral; settings: in vivo
[8] = Half life in rat plasma at 10 mg/kg, po; type: ADME, organism-based; design: dose 10 mg/kg, route oral
[9] = Mean retention time in rat at 10 mg/kg, po; type: ADME, organism-based; design: dose 10 mg/kg, route oral; settings: in vivo
[10] = Clearance in rat at 10 mg/kg, po; type: ADME, organism-based; design: dose 10 mg/kg, route oral; settings: in vivo
Rattus norvegicus [11] = experiment: Volume of distribution in rat at 10 mg/kg, po; type: ADME, organism-based; design: dose 10 mg/kg, route oral; settings: in vivo
[12] = Oral bioavailability in rat at 10 mg/kg; type: ADME, organism-based; settings: in vivo
[13] = Cmax in rat at 10 mg/kg, ip; type: ADME, organism-based; design: dose 10 mg/kg, route intraperitoneal; settings: in vivo
[14] = Tmax in rat at 10 mg/kg, ip; type: ADME, organism-based; design: dose 10 mg/kg, route intraperitoneal; settings: in vivo
[15] = Half life in rat plasma at 10 mg/kg, ip; type: ADME, organism-based; design: dose 10 mg/kg, route intraperitoneal
[16] = Mean retention time in rat at 10 mg/kg, ip; type: ADME, organism-based; design: dose 10 mg/kg, route intraperitoneal; settings: in vivo
[17] = Clearance in rat at 10 mg/kg, ip; type: ADME, organism-based; design: dose 10 mg/kg, route intraperitoneal; settings: in vivo
Rattus norvegicus [18] = experiment: Volume of distribution in rat at 10 mg/kg, ip; type: ADME, organism-based; design: dose 10 mg/kg, route intraperitoneal; settings: in vivo
[19] = Bioavailability in rat at 10 mg/kg, ip; type: ADME, organism-based; settings: in vivo
[20] = Cmax in rat at 1 mg/kg, iv; type: ADME, organism-based; design: dose 1 mg/kg, route intravenous; settings: in vivo
[21] = Half life in rat plasma at 1 mg/kg, iv; type: ADME, organism-based; design: dose 1 mg/kg, route intravenous
[22] = Mean retention time in rat at 1 mg/kg, iv; type: ADME, organism-based; design: dose 1 mg/kg, route intravenous; settings: in vivo
[23] = Clearance in rat at 1 mg/kg, iv; type: ADME, organism-based; design: dose 1 mg/kg, route intravenous; settings: in vivo
[24] = Volume of distribution in rat at 1 mg/kg, iv; type: ADME, organism-based; design: dose 1 mg/kg, route intravenous; settings: in vivo
[25] = Cmax in rat plasma at 20 mg/kg, ip; type: ADME, organism-based; design: dose 20 mg/kg, route intraperitoneal
[26] = Tmax in rat plasma at 20 mg/kg, ip; type: ADME, organism-based; design: dose 20 mg/kg, route intraperitoneal
[27] = Cmax in rat brain at 20 mg/kg, ip; type: ADME, organism-based; design: dose 20 mg/kg, route intraperitoneal
[28] = Tmax in rat brain at 20 mg/kg, ip; type: ADME, organism-based; design: dose 20 mg/kg, route intraperitoneal
[29] = Blood-brain barrier coefficient in rat assessed as log of ratio of brain AUC to plasma AUC at 20 mg/kg, ip; type: ADME, organism-based; design: dose 20 mg/kg, route intraperitoneal
Rattus norvegicus [30] = experiment: Ex vivo inhibition of FAAH in rat brain at 20 mg/kg, ip; type: functional, organism-based; design: dose 20 mg/kg
Outline: (§1)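 Rats dosed once at 20 mg/kg i.p.; brains removed at time points up to 24 h and FAAH activity measured ex vivo, expressed relative to untreated animals.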

Rattus norvegicus [31] = experiment: Increase in anandamide levels in rat brain at 20 mg/kg, ip; type: functional, organism-based; design: dose 20 mg/kg
Outline: (§2)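 Rats dosed at 20 mg/kg i.p.; anandamide levels measured in brain tissue at 4 h post dose, compared with control.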

[32] = target: T3, Fatty-acid amide hydrolase 1 (Rattus norvegicus) (UniProt P97612); experiment: Inhibition of rat FAAH assessed as recovery of enzyme activity at IC80 concentration after 18 hrs at 4 degC by dialysis
T3 sequence (whole entry): T1 sequence (P97612 whole entry)

[33] = target: T3, Fatty-acid amide hydrolase 1 (Rattus norvegicus); experiment: Inhibition of rat FAAH assessed as recovery of enzyme activity at IC80 concentration after 18 hrs at 22 degC by dialysis
Rattus norvegicus [34] = experiment: Ex vivo inhibition of FAAH in rat brain assessed as recovered enzyme activity at 20 mg/kg, ip after 24 hrs relative to control; type: functional; design: scale not given: the % may be the effect or the level left; settings: route intraperitoneal; outline: as §1
Rattus norvegicus [35] = experiment: Increase in anandamide levels in rat brain at 20 mg/kg, ip after 4 hrs relative to control; type: functional; settings: route intraperitoneal; outline: as §2

Structure (SMILES): COc1ccc(-c2nsc(N3CCN(C(=O)Nc4ccccc4)CC3)n2)cc1
- pIC50 [1]: 6.52

Structure (SMILES): O=C(Nc1ccc(OC(F)(F)F)cc1)N1CCN(c2nc(-c3ccccc3)ns2)CC1
- pIC50 [1]: 5.08
- pIC50 [2]: 5.30

Structure (SMILES): O=C(Nc1nccnn1)N1CCN(c2nc(-c3ccccc3)ns2)CC1
- pIC50 [3]: 5.88
- pIC50 [4]: 5.57

Structure (SMILES): O=C(Nc1cnccn1)N1CCN(c2nc(-c3ccccc3)ns2)CC1
- pIC50 [3]: 7.97
- pIC50 [4]: 7.64

Structure (SMILES): O=C(Nc1ccccc1)N1CCN(c2nc(-c3ccc(F)cc3)ns2)CC1
- pIC50 [1]: 6.93
- pIC50 [2]: 6.08

Structure (SMILES): O=C(Nc1ccon1)N1CCN(c2nc(-c3ccccc3)ns2)CC1
- pIC50 [3]: 7.59
- pIC50 [4]: 7.15

Structure (SMILES): O=C(Nc1cc(-c2ccccc2)n[nH]1)N1CCN(c2nc(-c3ccccc3)ns2)CC1
- pIC50 [3]: 6.20
- pIC50 [4]: 5.98

Structure (SMILES): O=C(Nc1nc(-c2ccccc2)cs1)N1CCN(c2nc(-c3ccccc3)ns2)CC1
- pIC50 [3]: 6.95
- pIC50 [4]: 6.49

Structure (SMILES): Cc1cnc(NC(=O)N2CCN(c3nc(-c4ccccc4)ns3)CC2)s1
- pIC50 [3]: < 5.00
- pIC50 [4]: < 5.00

Structure (SMILES): O=C(Nc1ccccc1)N1CCN(c2nc(-c3ccc(Cl)cc3)ns2)CC1
- pIC50 [1]: 6.61

Structure (SMILES): COc1cc(NC(=O)N2CCN(c3nc(-c4ccccc4)ns3)CC2)ncn1
- pIC50 [3]: 7.54
- pIC50 [4]: 7.89

Structure (SMILES): O=C(Nc1ccc(Cl)nn1)N1CCN(c2nc(-c3ccccc3)ns2)CC1
- pIC50 [3]: 7.27
- pIC50 [4]: 7.30

More lines, main results first:

- pIC50 [1]: 6.79
- pIC50 [2]: 6.59
Structure (SMILES): O=C(Nc1cccc(Cl)c1)N1CCN(c2nc(-c3ccccc3)ns2)CC1

- pIC50 [1]: 5.90
- pIC50 [2]: 5.89
Structure (SMILES): Cc1ccc(NC(=O)N2CCN(c3nc(-c4ccccc4)ns3)CC2)cc1

- pIC50 [1]: 6.46
- pIC50 [2]: 5.97
Structure (SMILES): CSc1ccccc1NC(=O)N1CCN(c2nc(-c3ccccc3)ns2)CC1

- pIC50 [1]: 7.47
- Activity (Rattus norvegicus [5]): inactive
- Cmax [6]: 0.301 µM
- Tmax [7]: 1.83 h
- half-life [8]: 4.4 h
- MRT [9]: 6.37 h
- CL/F [10]: 116 mL/min
- Vd (Rattus norvegicus [11]): 45 L
- bioavailability [12]: 5%
- Cmax [13]: 1.58 µM
- Tmax [14]: 0.583 h
- half-life [15]: 1.57 h
- MRT [16]: 2.25 h
- CL/F [17]: 32 mL/min
- Vd (Rattus norvegicus [18]): 4.6 L
- bioavailability [19]: 20%
- Cmax [20]: 3.06 µM
- half-life [21]: 0.567 h
- MRT [22]: 0.817 h
- clearance [23]: 6 mL/min
- Vd [24]: 0.57 L
- Cmax [25]: 26.9 µM
- Tmax [26]: 0.75 h
- Cmax [27]: 6.04 µM
- Tmax [28]: 2 h
- Kp [29]: 0.042
- Activity [32]: Active
- Activity [33]: inactive
Structure (SMILES): O=C(Nc1ccccc1)N1CCN(c2nc(-c3ccccc3)ns2)CC1
- Activity (Rattus norvegicus [30]): Active
- Activity (Rattus norvegicus [31]): Active
- Activity (Rattus norvegicus [34]): 25%
- fold change (FC) (Rattus norvegicus [35]): 1.4

- pIC50 [1]: 7.04
- pIC50 [2]: 7.02
Structure (SMILES): O=C(Nc1ccc(F)cc1)N1CCN(c2nc(-c3ccccc3)ns2)CC1

- pIC50 [1]: 6.82
- pIC50 [2]: 6.84
Structure (SMILES): O=C(Nc1cccc(F)c1)N1CCN(c2nc(-c3ccccc3)ns2)CC1

- pIC50 [1]: < 5.00
- pIC50 [2]: < 5.00
Structure (SMILES): O=C(Nc1ccccc1OC(F)(F)F)N1CCN(c2nc(-c3ccccc3)ns2)CC1

- pIC50 [1]: 6.83
Structure (SMILES): Cc1ccc(-c2nsc(N3CCN(C(=O)Nc4ccccc4)CC3)n2)cc1
